Laboratory results taken from ChEMBL document CHEMBL1121923, “N2- and C-7 substituted actinomycin D analogues: synthesis, DNA-binding affinity, and biochemical and biological properties. Structure-activity relationship” (J Med Chem, 1981).

Organism: Bos taurus
Experiment: Thermal denaturation (deltaTm) of compound against calf thymus DNA was measured
Assay type: ADME
Conditions: cattle, in vitro
Method in brief: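 Calf thymus DNA (MW 100 000–500 000) in 0.01 M phosphate, 5 × 10^-3 M EDTA, pH 7.0; drug 7 × 10^-4 M, DNA nucleotide 7 × 10^-3 M; 259 nm absorbance read at 0.25–1.0 °C steps; Tm taken at 50% hyperchromicity; ΔTm = complex Tm minus DNA Tm.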

Row | SMILES | Delta Tm
1 | Cc1c2oc3c(C)ccc(C(=O)N[C@@H]4C(=O)N[C@H](C(C)C)C(=O)N5CCC[C@H]5C(=O)N(C)CC(=O)N(C)[C@@H](C(C)C)C(=O)O[C@@H]4C)c3nc-2c(C(=O)N[C@@H]2C(=O)N[C@H](C(C)C)C(=O)N3CCC[C@H]3C(=O)N(C)CC(=O)N(C)[C@@H](C(C)C)C(=O)O[C@@H]2C)c(NCCCN)c1=O | 6.2
2 | Cc1c2oc3c(C)c(O)c(N)c(C(=O)N[C@@H]4C(=O)N[C@H](C(C)C)C(=O)N5CCC[C@H]5C(=O)N(C)CC(=O)N(C)[C@@H](C(C)C)C(=O)O[C@@H]4C)c3nc-2c(C(=O)N[C@@H]2C(=O)N[C@H](C(C)C)C(=O)N3CCC[C@H]3C(=O)N(C)CC(=O)N(C)[C@@H](C(C)C)C(=O)O[C@@H]2C)c/c1=N/Cc1ccccc1 | 6.6
3 | Cc1c2oc3c(C)ccc(C(=O)N[C@@H]4C(=O)N[C@H](C(C)C)C(=O)N5CCC[C@H]5C(=O)N(C)CC(=O)N(C)[C@@H](C(C)C)C(=O)O[C@@H]4C)c3nc-2c(C(=O)N[C@@H]2C(=O)N[C@H](C(C)C)C(=O)N3CCC[C@H]3C(=O)N(C)CC(=O)N(C)[C@@H](C(C)C)C(=O)O[C@@H]2C)c(NCCCCCCCCCCN)c1=O | 6.6
4 | Cc1c2oc3c(C)ccc(C(=O)N[C@@H]4C(=O)N[C@H](C(C)C)C(=O)N5CCC[C@H]5C(=O)N(C)CC(=O)N(C)[C@@H](C(C)C)C(=O)O[C@@H]4C)c3nc-2c(C(=O)N[C@@H]2C(=O)N[C@H](C(C)C)C(=O)N3CCC[C@H]3C(=O)N(C)CC(=O)N(C)[C@@H](C(C)C)C(=O)O[C@@H]2C)c(NCCCCCN)c1=O | 1.1
5 | Cc1c2oc3c(C)c(OCc4ccc(Cl)c(Cl)c4)cc(C(=O)N[C@@H]4C(=O)N[C@H](C(C)C)C(=O)N5CCC[C@H]5C(=O)N(C)CC(=O)N(C)[C@@H](C(C)C)C(=O)O[C@@H]4C)c3nc-2c(C(=O)N[C@@H]2C(=O)N[C@H](C(C)C)C(=O)N3CCC[C@H]3C(=O)N(C)CC(=O)N(C)[C@@H](C(C)C)C(=O)O[C@@H]2C)c(N)c1=O | 0
6 | CCCCCCOc1cc(C(=O)N[C@@H]2C(=O)N[C@H](C(C)C)C(=O)N3CCC[C@H]3C(=O)N(C)CC(=O)N(C)[C@@H](C(C)C)C(=O)O[C@@H]2C)c2nc3c(C(=O)N[C@@H]4C(=O)N[C@H](C(C)C)C(=O)N5CCC[C@H]5C(=O)N(C)CC(=O)N(C)[C@@H](C(C)C)C(=O)O[C@@H]4C)c(N)c(=O)c(C)c-3oc2c1C | 1
7 | CCCCNc1c(C(=O)N[C@@H]2C(=O)N[C@H](C(C)C)C(=O)N3CCC[C@H]3C(=O)N(C)CC(=O)N(C)[C@@H](C(C)C)C(=O)O[C@@H]2C)c2nc3c(C(=O)N[C@@H]4C(=O)N[C@H](C(C)C)C(=O)N5CCC[C@H]5C(=O)N(C)CC(=O)N(C)[C@@H](C(C)C)C(=O)O[C@@H]4C)ccc(C)c3oc-2c(C)c1=O | 0.2
8 | COc1cc(C(=O)N[C@@H]2C(=O)N[C@H](C(C)C)C(=O)N3CCC[C@H]3C(=O)N(C)CC(=O)N(C)[C@@H](C(C)C)C(=O)O[C@@H]2C)c2nc3c(C(=O)N[C@@H]4C(=O)N[C@H](C(C)C)C(=O)N5CCC[C@H]5C(=O)N(C)CC(=O)N(C)[C@@H](C(C)C)C(=O)O[C@@H]4C)c(N)c(=O)c(C)c-3oc2c1C | 5.5
9 | Cc1c2oc3c(C)ccc(C(=O)N[C@@H]4C(=O)N[C@H](C(C)C)C(=O)N5CCC[C@H]5C(=O)N(C)CC(=O)N(C)[C@@H](C(C)C)C(=O)O[C@@H]4C)c3nc-2c(C(=O)N[C@@H]2C(=O)N[C@H](C(C)C)C(=O)N3CCC[C@H]3C(=O)N(C)CC(=O)N(C)[C@@H](C(C)C)C(=O)O[C@@H]2C)c(NCCCCN)c1=O | 1.8
10 | Cc1c2oc3c(C)c(O)c(N)c(C(=O)N[C@@H]4C(=O)N[C@H](C(C)C)C(=O)N5CCC[C@H]5C(=O)N(C)CC(=O)N(C)[C@@H](C(C)C)C(=O)O[C@@H]4C)c3nc-2c(C(=O)N[C@@H]2C(=O)N[C@H](C(C)C)C(=O)N3CCC[C@H]3C(=O)N(C)CC(=O)N(C)[C@@H](C(C)C)C(=O)O[C@@H]2C)c/c1=N/Cc1ccco1 | 5.8
11 | CCCCOc1cc(C(=O)N[C@@H]2C(=O)N[C@H](C(C)C)C(=O)N3CCC[C@H]3C(=O)N(C)CC(=O)N(C)[C@@H](C(C)C)C(=O)O[C@@H]2C)c2nc3c(C(=O)N[C@@H]4C(=O)N[C@H](C(C)C)C(=O)N5CCC[C@H]5C(=O)N(C)CC(=O)N(C)[C@@H](C(C)C)C(=O)O[C@@H]4C)c(N)c(=O)c(C)c-3oc2c1C | 2.7
12 | CCCCCCCCCNc1c(C(=O)N[C@@H]2C(=O)N[C@H](C(C)C)C(=O)N3CCC[C@H]3C(=O)N(C)CC(=O)N(C)[C@@H](C(C)C)C(=O)O[C@@H]2C)c2nc3c(C(=O)N[C@@H]4C(=O)N[C@H](C(C)C)C(=O)N5CCC[C@H]5C(=O)N(C)CC(=O)N(C)[C@@H](C(C)C)C(=O)O[C@@H]4C)ccc(C)c3oc-2c(C)c1=O | 0
13 | CCCCCCCCC/N=c1/cc(C(=O)N[C@@H]2C(=O)N[C@H](C(C)C)C(=O)N3CCC[C@H]3C(=O)N(C)CC(=O)N(C)[C@@H](C(C)C)C(=O)O[C@@H]2C)c2nc3c(C(=O)N[C@@H]4C(=O)N[C@H](C(C)C)C(=O)N5CCC[C@H]5C(=O)N(C)CC(=O)N(C)[C@@H](C(C)C)C(=O)O[C@@H]4C)c(N)c(O)c(C)c3oc-2c1C | 1.1
14 | CCCCCCNc1c(C(=O)N[C@@H]2C(=O)N[C@H](C(C)C)C(=O)N3CCC[C@H]3C(=O)N(C)CC(=O)N(C)[C@@H](C(C)C)C(=O)O[C@@H]2C)c2nc3c(C(=O)N[C@@H]4C(=O)N[C@H](C(C)C)C(=O)N5CCC[C@H]5C(=O)N(C)CC(=O)N(C)[C@@H](C(C)C)C(=O)O[C@@H]4C)ccc(C)c3oc-2c(C)c1=O | 0
15 | Cc1c2oc3c(C)c(O)c(N)c(C(=O)N[C@@H]4C(=O)N[C@H](C(C)C)C(=O)N5CCC[C@H]5C(=O)N(C)CC(=O)N(C)[C@@H](C(C)C)C(=O)O[C@@H]4C)c3nc-2c(C(=O)N[C@@H]2C(=O)N[C@H](C(C)C)C(=O)N3CCC[C@H]3C(=O)N(C)CC(=O)N(C)[C@@H](C(C)C)C(=O)O[C@@H]2C)cc1=N | 8.2
16 | Cc1c2oc3c(C)c(O)c(N)c(C(=O)N[C@@H]4C(=O)N[C@H](C(C)C)C(=O)N5CCC[C@H]5C(=O)N(C)CC(=O)N(C)[C@@H](C(C)C)C(=O)O[C@@H]4C)c3nc-2c(C(=O)N[C@@H]2C(=O)N[C@H](C(C)C)C(=O)N3CCC[C@H]3C(=O)N(C)CC(=O)N(C)[C@@H](C(C)C)C(=O)O[C@@H]2C)c/c1=N/Cc1ccc(Cl)c(Cl)c1 | 7
17 | Cc1c2oc3c(C)c(O)c(N)c(C(=O)N[C@@H]4C(=O)N[C@H](C(C)C)C(=O)N5CCC[C@H]5C(=O)N(C)CC(=O)N(C)[C@@H](C(C)C)C(=O)O[C@@H]4C)c3nc-2c(C(=O)N[C@@H]2C(=O)N[C@H](C(C)C)C(=O)N3CCC[C@H]3C(=O)N(C)CC(=O)N(C)[C@@H](C(C)C)C(=O)O[C@@H]2C)c/c1=N/Cc1cccc(Oc2ccccc2)c1 | 5.3
18 | CCCNc1c(C(=O)N[C@@H]2C(=O)N[C@H](C(C)C)C(=O)N3CCC[C@H]3C(=O)N(C)CC(=O)N(C)[C@@H](C(C)C)C(=O)O[C@@H]2C)c2nc3c(C(=O)N[C@@H]4C(=O)N[C@H](C(C)C)C(=O)N5CCC[C@H]5C(=O)N(C)CC(=O)N(C)[C@@H](C(C)C)C(=O)O[C@@H]4C)ccc(C)c3oc-2c(C)c1=O | 1.5
19 | Cc1c2oc3c(C)c(OCc4ccc([N+](=O)[O-])cc4)cc(C(=O)N[C@@H]4C(=O)N[C@H](C(C)C)C(=O)N5CCC[C@H]5C(=O)N(C)CC(=O)N(C)[C@@H](C(C)C)C(=O)O[C@@H]4C)c3nc-2c(C(=O)N[C@@H]2C(=O)N[C@H](C(C)C)C(=O)N3CCC[C@H]3C(=O)N(C)CC(=O)N(C)[C@@H](C(C)C)C(=O)O[C@@H]2C)c(N)c1=O | 0
20 | CCCCCCCCCCCNc1c(C(=O)N[C@@H]2C(=O)N[C@H](C(C)C)C(=O)N3CCC[C@H]3C(=O)N(C)CC(=O)N(C)[C@@H](C(C)C)C(=O)O[C@@H]2C)c2nc3c(C(=O)N[C@@H]4C(=O)N[C@H](C(C)C)C(=O)N5CCC[C@H]5C(=O)N(C)CC(=O)N(C)[C@@H](C(C)C)C(=O)O[C@@H]4C)ccc(C)c3oc-2c(C)c1=O | 0
21 | Cc1c2oc3c(C)ccc(C(=O)N[C@@H]4C(=O)N[C@H](C(C)C)C(=O)N5CCC[C@H]5C(=O)N(C)CC(=O)N(C)[C@@H](C(C)C)C(=O)O[C@@H]4C)c3nc-2c(C(=O)N[C@@H]2C(=O)N[C@H](C(C)C)C(=O)N3CCC[C@H]3C(=O)N(C)CC(=O)N(C)[C@@H](C(C)C)C(=O)O[C@@H]2C)c(NCCCCCCCCN)c1=O | 0.3
22 | Cc1c2oc3c(C)c(OCc4ccc(Cl)cc4)cc(C(=O)N[C@@H]4C(=O)N[C@H](C(C)C)C(=O)N5CCC[C@H]5C(=O)N(C)CC(=O)N(C)[C@@H](C(C)C)C(=O)O[C@@H]4C)c3nc-2c(C(=O)N[C@@H]2C(=O)N[C@H](C(C)C)C(=O)N3CCC[C@H]3C(=O)N(C)CC(=O)N(C)[C@@H](C(C)C)C(=O)O[C@@H]2C)c(N)c1=O | 0
23 | Cc1c2oc3c(C)c(O)c(N)c(C(=O)N[C@@H]4C(=O)N[C@H](C(C)C)C(=O)N5CCC[C@H]5C(=O)N(C)CC(=O)N(C)[C@@H](C(C)C)C(=O)O[C@@H]4C)c3nc-2c(C(=O)N[C@@H]2C(=O)N[C@H](C(C)C)C(=O)N3CCC[C@H]3C(=O)N(C)CC(=O)N(C)[C@@H](C(C)C)C(=O)O[C@@H]2C)cc1=O | 6.7
24 | CCCOc1cc(C(=O)N[C@@H]2C(=O)N[C@H](C(C)C)C(=O)N3CCC[C@H]3C(=O)N(C)CC(=O)N(C)[C@@H](C(C)C)C(=O)O[C@@H]2C)c2nc3c(C(=O)N[C@@H]4C(=O)N[C@H](C(C)C)C(=O)N5CCC[C@H]5C(=O)N(C)CC(=O)N(C)[C@@H](C(C)C)C(=O)O[C@@H]4C)c(N)c(=O)c(C)c-3oc2c1C | 3.5
25 | CCCCCCCOc1cc(C(=O)N[C@@H]2C(=O)N[C@H](C(C)C)C(=O)N3CCC[C@H]3C(=O)N(C)CC(=O)N(C)[C@@H](C(C)C)C(=O)O[C@@H]2C)c2nc3c(C(=O)N[C@@H]4C(=O)N[C@H](C(C)C)C(=O)N5CCC[C@H]5C(=O)N(C)CC(=O)N(C)[C@@H](C(C)C)C(=O)O[C@@H]4C)c(N)c(=O)c(C)c-3oc2c1C | 0
26 | CCOc1cc(C(=O)N[C@@H]2C(=O)N[C@H](C(C)C)C(=O)N3CCC[C@H]3C(=O)N(C)CC(=O)N(C)[C@@H](C(C)C)C(=O)O[C@@H]2C)c2nc3c(C(=O)N[C@@H]4C(=O)N[C@H](C(C)C)C(=O)N5CCC[C@H]5C(=O)N(C)CC(=O)N(C)[C@@H](C(C)C)C(=O)O[C@@H]4C)c(N)c(=O)c(C)c-3oc2c1C | 5.9
